ADAM10 inh: ADAM10 inhibition, QFRET primary screen; O14672; recombinant ADAM10, EDANS/DABCYL FRET peptide cleavage, 3 h; inhibition, % at 7 µM; 370,000 compounds, 0.62% hits; AID 720582;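 active = inhibition above a per-campaign cutoff equal to the mean of compounds falling between control-based bounds plus 3 SD, cut at about 20% in these data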;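 note: 0% = DMSO wells while the 100% control is not disclosed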
SENP1 inh: SENP1 (human) catalytic domain inhibition; recombinant SENP1 catalytic domain, CyPet-SUMO1-YPet FRET cleavage; 360,000 compounds, 0.21% hits; inhibition, % at 10 µM; AID 624204; Q9P0U3;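 active = inhibition at least 30% at 10 µM, raw YFP signal under a set limit, fluorescence ratio 0.5 to 1.5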;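 note: 0% = enzyme with DMSO and 100% = no enzyme wells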
Target sequence (Q9P0U3 419-644 limits assumed): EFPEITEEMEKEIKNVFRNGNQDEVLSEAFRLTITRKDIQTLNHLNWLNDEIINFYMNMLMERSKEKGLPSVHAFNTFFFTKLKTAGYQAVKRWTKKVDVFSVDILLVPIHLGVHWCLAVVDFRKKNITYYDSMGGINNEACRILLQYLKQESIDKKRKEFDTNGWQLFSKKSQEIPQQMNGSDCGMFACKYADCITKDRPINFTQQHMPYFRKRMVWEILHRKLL
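Compound: 10 µM single point, 0.5% DMSO; Test system: hSENP1 catalytic domain, recombinant; Timing: 50 min reaction at room temperature; Technique: FRET, CFP and YFP emission; Control set: no-enzyme wells low, DMSO-plus-enzyme wells high control.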
FAS-TE inh: blocks the thioesterase domain of human fatty acid synthase. recombinant FAS-TE, OMFH fluorogenic substrate, fluorescence endpoint. P49327. 360,000 compounds, 0.67% hits. inhibition, % at 15 µM. AID 602261;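 active = compounds whose normalised, plate-corrected inhibition of enzyme fluorescence in the single-dose primary screen is 50% or more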;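 note: 0% = DMSO with enzyme and 100% = substrate without enzyme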
ADAM17 inh: ADAM17 inhibition, QFRET primary screen; inhibition, % at 6.95 µM; AID 720648; recombinant ADAM17, EDANS/DABCYL FRET peptide cleavage; 370,000 compounds, 0.83% hits; P78536;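 active = inhibition above the mean of compounds lying between control limits plus 3 SD, set per campaign, cut at about 8.5% in these data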;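 note: 0% = DMSO-only wells as the low control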
FAS-TE conf: FAS thioesterase (human) inhibition, confirmation; 2,300 compounds, 45% hits; recombinant FAS-TE, OMFH fluorogenic substrate, fluorescence; inhibition, % at 15 µM; shares compounds with FAS-TE inh; AID 624325;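 active = compounds inhibiting the enzyme by at least 50% at 15 µM in any one of the replicates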;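 note: 0% = enzyme with DMSO only and 100% = wells lacking enzyme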
Numbers without * were called inactive; i = inactive; · = no result given. Shown are actives, neighbours in structure and some others; about 1.9% of the full set was active somewhere.

SMILES | ADAM10 inh | SENP1 inh | FAS-TE inh | ADAM17 inh | FAS-TE conf
COc1c(C(C)(C)C)cc(S(=O)(=O)N2c3ccccc3C[C@H]2C)cc1C(C)(C)C | 5.6 | · | · | 0.2 | ·
COC(=O)C1=C(C(=O)OC)[C@]2([C@H]3CC=CCN[C@@H](Cc4ccccc4)C(=O)N3Cc3ccccc3)C=C[C@H]1O2 | 19.0 | -0.3 | 53.7* | 4.5 | 13.4
Cc1ccc(C(=O)O)cc1NC(=S)NCCc1ccccc1 | -5.0 | 1.9 | -4.7 | -4.0 | ·
CN1c2ccccc2C(C)(C)C12CC(c1ccc(S(=O)(=O)N3CCCCC3)cc1)=NO2 (configuration not stated) | 0.2 | 1.9 | 74.9* | -1.3 | 23.3
Cc1sc2ncnc(N3CCC(C(=O)NNC(=O)COc4ccccc4F)CC3)c2c1C | 1.8 | 0.5 | 3.2 | 2.3 | ·
Cc1ccc2nc3sc(C(=O)N4CCOCC4)c(N)c3cc2c1 | -34.0 | -2.7 | 0.8 | -15.5 | ·
Fc1ccccc1N1CCN(C2CCCN(Cc3cccc(C(F)(F)F)c3)C2)CC1 (configuration not stated) | 1.9 | 1.0 | 0.4 | -0.8 | ·
C[C@@H]1CN([C@H](C)CO)C(=O)c2cccc(NC(=O)Nc3ccc(F)cc3)c2O[C@H]1CN(C)C(=O)Nc1ccc(C(F)(F)F)cc1 | 19.1 | 1.6 | 37.0 | 6.6 | ·
O=C(CCN1CCOCC1)c1ccc(N2CCCCC2)cc1 | -0.5 | -1.7 | -8.3 | -2.8 | ·
CCNC(=O)NC(=O)COC(=O)c1cccc(NS(=O)(=O)/C=C/c2ccccc2)c1 | 1.0 | -0.5 | -6.6 | 0.8 | ·
CC1=C(C(=O)Nc2nc3ccccc3s2)C(c2ccco2)C(C#N)=C(SCC(=O)NC2CCCCC2)N1 (configuration not stated) | 0.0 | -30.2 | 76.7* | 5.9 | -3.3
COc1ccccc1C/C(N)=N/OC(=O)c1ccc(C)c([N+](=O)[O-])c1 | 2.0 | 2.4 | 47.3 | -1.3 | ·
Cc1cccc(NC(=O)C2CCN(c3nnc(-n4cccc4)s3)CC2)c1C | 6.9 | · | · | 1.0 | ·
O=C(COC(=O)c1cc([N+](=O)[O-])ccc1NCCO)c1ccc(Cl)cc1 | 12.1 | 0.5 | 46.3 | 2.5 | ·
Fc1ccc(CNC(=S)Nc2cccc(C(F)(F)F)c2)cc1 | 0.4 | 2.2 | 12.5 | 5.5 | ·
COC(=O)C12C=C3CC(C)=C3C(=O)N1Cc1[nH]c3ccccc3c1C2 (configuration not stated) | -100.3 | · | · | -27.6 | ·
Cn1cc([N+](=O)[O-])c(C(=O)Nc2ccc(C3CCCCC3)cc2)n1 | 8.4 | 0.5 | 51.8* | 6.8 | 48.8
COC(=O)[C@]12C[C@H](CC(=O)NCc3cccc4ccccc34)C(=O)N(CCC3=CCCCC3)C1=C[C@H](C1CCCC1)O[C@@H]2C | 2.2 | · | · | 0.2 | ·
COc1ccc(C(=O)Nc2cc([N+](=O)[O-])ccc2N2CCCC2)cc1 | 0.7 | -5.0 | 57.9* | -2.3 | 52.2*
Cc1ccc(C2CC(c3ccc(Br)cc3)=NN2C(=O)CSC2=NN3CCCC(=O)N=C3S2)cc1 (configuration not stated) | -5.5 | 2.5 | 54.2* | 1.0 | 9.5
CCn1cc(C(=O)NCc2ccc3c(c2)OCO3)c(=O)c2cc(S(=O)(=O)N(C)C)ccc21 | 6.5 | 2.0 | 57.4* | 5.0 | 42.1*
Cc1sc(N2CCN(S(=O)(=O)c3ccc4c(c3)NC(=O)CO4)CC2)nc1-c1ccccc1 | -3.2 | 3.1 | 70.5* | -3.3 | 68.2*
COc1ccc(CCNC(=O)Nc2ccc3c(c2)[C@]2(CC(=O)N(CC(C)C)C2c2ccccc2)C(=O)N3C)cc1OC (some centres not stated) | 2.1 | · | · | 4.8 | ·
Cc1ccc(S(=O)(=O)N2CCN(c3ccnc4cc(Cl)ccc34)CC2)cc1 | 6.0 | 1.7 | 63.7* | 4.6 | 1.4
COc1ccc(N2C(=O)c3n[nH]c(C)c3C2c2ccccc2)cc1 (configuration not stated) | -1.0 | · | · | 3.1 | ·
SMILES | ADAM10 inh | SENP1 inh | FAS-TE inh | ADAM17 inh | FAS-TE conf
C[C@@]12C(=O)Nc3cc(F)c(F)cc3C(=O)N1[C@H]1c3cc(Cl)ccc3OC[C@@H]1[C@@H]2c1ccccc1 | · | -0.4 | 74.3* | · | 36.0
O=c1c2c3c(sc2nc(NCCO)n1CCc1ccccc1)CCCCC3 | 15.9 | -5.3 | 50.1* | 8.3 | 15.9
COc1ccccc1N1CCN(C(=O)CCn2c(=O)[nH]c3ccccc3c2=O)CC1 | -14.8 | -1.2 | -6.4 | -2.9 | ·
Cc1ccc(-c2csc(NC(=O)c3cc([N+](=O)[O-])ccc3N3CCOCC3)n2)cc1 | 0.3 | -2.9 | 70.8* | 2.7 | 8.1
COc1ccc(NC(=O)/C(C#N)=C\c2cc(C)n(-c3ccc4c(c3)OCO4)c2C)cc1 | 3.4 | -13.9 | 54.2* | -0.3 | -4.7
O=C(COc1ccc([N+](=O)[O-])cc1)Nc1ccc2c(c1)OCO2 | -1.7 | -1.1 | 58.9* | 0.1 | 41.1
CC(C)CN1C(=O)[C@@]2(CC(=O)N(C)C2c2ccccc2)c2cc(-n3cc(CO)nn3)ccc21 (some centres not stated) | 3.4 | · | · | 3.4 | ·
COc1ccc([N+](=O)[O-])cc1/C=N/NC(=O)/C(=C\c1cccs1)NC(=O)c1ccccc1 | 2.0 | -0.6 | 79.4* | 1.2 | 65.7*
CCn1cc(C(=O)NCc2ccc(Cl)cc2)c(=O)c2cc(S(=O)(=O)N(C)C)ccc21 | 1.3 | -0.3 | 64.1* | -2.3 | 76.6*
CCc1ccc(S(=O)(=O)c2nnn3c2nc(NCCNC(C)=O)c2ccccc23)cc1 | -6.9 | 0.7 | 76.7* | -4.1 | 78.9*
Cc1ccc(S(=O)(=O)N(C)[C@H]2C[C@H]3c4[nH]c5cccc(-c6ccccc6)c5c4CCN3C(=O)[C@H]2[C@H](C)O)cc1 | i | · | · | -392.6 | ·
Cc1nn(-c2ccccc2)c2sc(C(=O)N3CCN(C(c4ccccc4)c4ccc(Cl)cc4)CC3)cc12 (configuration not stated) | -6.5 | · | · | -2.1 | ·
O=S(=O)(c1ccc(F)cc1)N1CCCC(c2nc(-c3ccc(F)cc3)no2)C1 (configuration not stated) | 7.8 | -0.4 | 58.3* | 3.6 | 23.4
CCn1cc(C(=O)NCCc2ccc(Cl)cc2)c(=O)c2cc(S(=O)(=O)N(C)C)ccc21 | 3.1 | 1.0 | 74.6* | -5.5 | 34.5
COc1ccc(O)cc1CN1CCN(c2ncc(Cc3ccccc3)cn2)CC1 | -7.4 | 0.5 | · | 8.0 | ·
NS(=O)(=O)c1ccc(NC(=O)CSc2nnc(-c3cccs3)o2)cc1 | -3.6 | · | · | 2.6 | ·
COc1ccc(CN2C(C(=O)NCC(C)C)CSCCS2(=O)=O)cc1 (configuration not stated) | 3.9 | · | · | 0.6 | ·
C[C@H]1[C@@H](NC(=O)C(c2ccccc2)c2ccccc2)CC[C@@]23CCCN2C(=O)CCC[C@@H]13 | 1.9 | · | · | -0.4 | ·
O=C(CN1C(=O)NC2(CCCCCC2)C1=O)Nc1ccc(Cl)c([N+](=O)[O-])c1 | -10.9 | 0.9 | 57.9* | 3.5 | 69.7*
Cc1cc(/C=C(\C#N)C(=O)Nc2ccc(Cl)cc2)c(C)n1-c1ccc(N2CCOCC2)c([N+](=O)[O-])c1 | 5.3 | -1.3 | 78.9* | 5.1 | 9.1
Cc1nc(/N=C(\N)NC(=O)N2c3ccccc3Sc3ccccc32)nc2ccccc12 | -2.4 | -0.8 | 67.9* | -0.4 | 15.8
CCN(c1ccccc1)S(=O)(=O)c1ccc(NC(=O)c2nc(S(C)(=O)=O)ncc2Cl)cc1 | · | 2.3 | 58.2* | · | 61.2*
CC(=O)c1c(C)oc2ccc(N(C(=O)C3CCCCC3)S(=O)(=O)c3cc([N+](=O)[O-])ccc3C)cc12 | -12.7 | 0.7 | 80.0* | -6.4 | 9.7
